ARFGAP1 inhibitor = inhibitors of rat ARFGAP1 GAP activity, primary screen, biochemical, fluorescence polarization, GDP tracer; 360,000 tested, 0.26% active; inhibition, % at 16.5 µM; ADP-ribosylation factor GTPase-activating protein 1 (Rattus norvegicus), Q62848; Arfgap1-stimulated ARF1 GTP hydrolysis, GDP FP detection;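 active = inhibition above a per-plate limit, mean inhibition of low control wells plus 3 SD, cut at about 25% in these data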;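 note: 0% = DMSO wells with enzyme and 100% = wells lacking Arfgap1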
Target sequence (Q62848 1-136 limits assumed): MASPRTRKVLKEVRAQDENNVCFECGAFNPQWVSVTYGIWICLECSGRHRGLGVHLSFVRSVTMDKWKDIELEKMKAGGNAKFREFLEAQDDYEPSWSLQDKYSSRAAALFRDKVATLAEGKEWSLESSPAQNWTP
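Material: rat Arfgap1 GAP domain (His6, aa 1-136), purified enzyme. Also added: human ARF1(Δ1-17)-GTP substrate. Compound dosing: 16.5 µM single point, 1.26% DMSO. Timing: enzyme reaction 120 min at 25 °C after 20 min preincubation. Signal: GDP detection by fluorescence polarization. Read-out basis: percent inhibition of GAP-stimulated GDP formation, scaled between DMSO and no-Arfgap1 medians.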
ASAP1 inh = inhibitors of human ASAP1 ArfGAP activity, primary screen, biochemical, fluorescence polarization | Arf-GAP with SH3 domain, ANK repeat and PH domain-containing protein 1 (Homo sapiens), … | ASAP1-stimulated ARF1 GTP hydrolysis, GDP FP detection | inhibition, % at 16.5 µM | 360,000 tested, 0.19% active | AID 624377, 2012; in the data active = inhibition above about 25%;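 note: 0% = vehicle with enzyme and substrate and 100% = no enzyme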
Target sequence (Q9ULH1 325-724 limits assumed): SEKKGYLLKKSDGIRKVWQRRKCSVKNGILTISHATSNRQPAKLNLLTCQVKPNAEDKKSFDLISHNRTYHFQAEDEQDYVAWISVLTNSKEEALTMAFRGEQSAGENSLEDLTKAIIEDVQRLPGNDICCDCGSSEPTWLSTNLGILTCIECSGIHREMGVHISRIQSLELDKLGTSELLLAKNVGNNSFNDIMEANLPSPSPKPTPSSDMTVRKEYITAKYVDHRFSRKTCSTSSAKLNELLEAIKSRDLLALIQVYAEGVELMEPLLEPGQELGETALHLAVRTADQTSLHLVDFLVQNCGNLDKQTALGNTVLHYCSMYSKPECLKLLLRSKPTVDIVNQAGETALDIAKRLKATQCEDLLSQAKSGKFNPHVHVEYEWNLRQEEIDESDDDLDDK
Exocytosis inh = LAMP-1 surface exposure blockers, TALL-104 cells – cell-based, flow cytometry, MLPCN library, primary screen | inhibition, % at 10 µM | 360,000 tested, 0.66% active | TALL-104 LAMP-1 surface exposure; cells stimulated with thapsigargin and PMA;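 active = inhibition above about 55%, limit read from the data; inconclusive = no clear call, values can overlap the other calls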
NRP1-CendR mod = modulators of CendR peptide binding to NRP-1, primary screen, biochemical, fluorescence polarization, uHTS. Neuropilin-1 (Homo sapiens), O14786. FAM-RPARPAR peptide binding to NRP-1. inhibition, % at 25 µM. 360,000 tested, 0.85% active. AID 602438, 2012;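 active = inhibition or corrected inhibition above about 18%, plus a signal ratio from 0.5 to 1.5, limit read from the data, passing the limit was not always enough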
V-ATPase pH = regulators of yeast V-ATPase proton pumping, primary screen, pHLuorin cytosolic pH fluorescence | S. cerevisiae | response, % at 10 µM | 350,000 tested, 0.37% active; in the data active = response mostly above about 7.3%, no sharp cut-off; inactive = mostly below about 5.4%; note: actives read high
Numbers without * were called inactive; ? = inconclusive; / = no result given; ! = not active in a repeat. In the library only some 2.2% were active in any assay of this set; here they are far more common.

SMILES	ARFGAP1 inhibitor	ASAP1 inh	Exocytosis inh	NRP1-CendR mod	V-ATPase pH
O=C(CN1C(=O)NC2(CCCCCC2)C1=O)Nc1ccc(OC(F)(F)F)cc1	3.3	16.2	-9.2	26.9*	0.7
COc1ccc(CCNC(=O)CCc2nc3ccccc3[nH]2)cc1OC	1.9	1.4	-2.8	-9.5	14.3*
COc1ccc(C(=O)NC2CC2)cc1OC1CCN(Cc2ccccc2)CC1	-8.0	0.7	-6.6	22.4*	0.1
COc1ccc(OC)c(Nc2nc(N)nc(CCl)n2)c1	9.8	-7.2	30.7	-2.5	0.5
CN(CC(=O)Nc1cccnc1)S(=O)(=O)c1cc(Cl)ccc1Cl	/	/	0.5	5.0	2.4
CC1(OC(=O)c2ccc(Cl)nc2)C(=O)C=C2C=C3CCCN3C=C2C1=O (configuration not stated)	-5.2	-10.9	5.6	51.2*	1.2
COC(=O)C1=C(C)N(CCCC(=O)O)C(=O)NC1c1ccc(Br)cc1 (configuration not stated)	9.7	-14.3	3.6	-8.6	0.5
CCOC(=O)CNC(=O)/C=C/c1ccc2c(c1)OCO2	-7.3	-5.4	-0.6	10.4	-0.9
CCCc1nc2c(=O)n(C)c(=O)nc-2n(C)n1	-9.9	-15.5	19.8	14.2	-1.3
CC1C(=O)N2CCCc3cc(NC(=O)C(=O)NCc4ccc5c(c4)OCO5)cc1c32 (configuration not stated)	-1.6	1.5	-1.5	-10.3	-0.4
COC(=O)C1=C(C)N(Cc2ccccc2C(F)(F)F)C(=NCc2ccccc2C(F)(F)F)NC1c1ccc(F)cc1 (configuration not stated)	13.9	-11.4	/	/	/
O=C(NCc1ccc(Cl)cc1)C1CCC(=O)N(C2CC2)C1 (configuration not stated)	-3.9	1.9	-1.4	20.2*	0.2
Cc1ccc(OCC(=O)c2c(N)n(C)c(=O)n(C)c2=O)c([N+](=O)[O-])n1	-4.1	0.9	-1.6	20.6*	2.0
Cc1ccc(C2c3c(n[nH]c3C(C)C)C(=O)N2c2ccccc2)cc1 (configuration not stated)	14.4	-5.4	/	/	/
Cc1nc2c(OCCC3CCCCC3)cccn2c1N(C)C(=O)CCC1CCCC1	-14.5	-6.0	-17.1	26.4*	/
Cc1ccc(S(=O)(=O)NCC2CCN(C(=O)C(=O)c3cc4ccccc4o3)CC2)cc1	-6.2	6.5	/	/	/
O=C(C(=O)N1CCN(C(=O)C2CCC2)CC1)c1cccc(C(F)(F)F)c1	4.4	10.9	/	/	/
CC(=O)NC1C(=O)N(CCc2ccccc2)c2ccc(Br)cc21 (configuration not stated)	-9.3	-8.3	-1.3	34.8*	-3.7
O=C(COc1ccc(Cl)cc1)NCc1nnc(SCC(=O)NCCc2ccccc2)o1	1.9	23.2	1.0	19.7*	-3.8
CCCCOc1ccc(C(=O)NCC(=O)N2CCN(C/C=C/c3ccccc3)CC2)cc1	-2.6	-10.2	4.0	-8.6	1.4
O=C(Nc1ccc2c(c1)Cc1ccccc1-2)c1cccnc1	-2.4	4.0	-5.1	19.8*	-0.2
O=c1c2cn[nH]c2nc(SCc2cc(=O)n3cc(Br)ccc3n2)n1-c1ccc(Br)cc1	-2.7	7.4	6.1	32.3*	0.0
CCCCCCCCN1C(=O)[C@@H](CC(=O)NCC23CC4CC(CC(C4)C2)C3)C[C@@]2(C(=O)OC)C1=C[C@H](C(C)(C)C)O[C@@H]2C	-2.0	0.8	/	/	/
CCCCc1c(-c2ccccc2OC)ncn1CCc1ccccc1OC	-4.1	16.1	36.7	4.1	/
COc1cc(CC(=O)O)ccc1OCc1ccccc1	-8.4	3.0	1.0	26.0*	-4.2
SMILES	ARFGAP1 inhibitor	ASAP1 inh	Exocytosis inh	NRP1-CendR mod	V-ATPase pH
CCn1c(=O)c([N+](=O)[O-])c(NCCN(C)C)c2ccccc21	-11.8	-8.8	1.0	1.9	-2.6
Cc1ccc(-c2nnc(Nc3ccc4c(c3)OCO4)c3ccccc23)cc1S(=O)(=O)NC(C)C	4.2	4.7	6.0	28.0*	-0.8
COC(=O)CCCC1=CC2=C(c3ccccc3)C(=O)C(C)(OC(=O)C3CCCC3)C(=O)C2=CN1Cc1ccco1 (configuration not stated)	-9.3	8.1	4.7	29.5*	-7.6
CNc1ncn(-c2c(C)cccc2C)c(=O)n1	3.3	11.3	/	/	/
Cc1ccc(NC2=CC(=O)CCC2)cc1C	1.6	3.0	-3.2	46.3*	-2.5
C=C(CC[C@@H](O)C(C)(C)O)[C@H]1CC[C@]2(C)[C@@H]1CCC1[C@@]3(C)CCC(=O)C(C)(C)C3CC[C@]12C (some centres not stated)	15.9	-0.6	2.5	27.6*	-1.0
Cc1ccc(CN(C)C(=O)COC(=O)CSc2cc(C)c3ccccc3n2)cc1	0.3	14.8	42.6	4.5	-2.8
CCCN1C(=O)c2[nH]nc(-c3ccccc3)c2C1c1ccc(Br)cc1 (configuration not stated)	2.8	14.6	/	/	/
CCc1ccccc1OCC(=O)Nc1cc(S(=O)(=O)N(CC)CC)ccc1N1CCOCC1	-12.9	-13.6	-18.5	0.1	-5.1
O=C(/C=C/c1cccc(Br)c1)OCC(=O)N1CCN(c2ccccc2)CC1	-3.9	-3.7	0.0	27.1*	1.9
CC(=O)C1=C(C)N(Cc2ccc(F)cc2)C(=S)NC1c1cccc(Br)c1 (configuration not stated)	8.7	8.4	/	/	/
O=C(Nc1cccc(S(=O)(=O)N2CCOCC2)c1)C1=NN(c2ccccc2)C(=O)CC1	5.5	-4.4	1.5	26.6*	-1.1
COc1cccc(CC2(CO)CCCN(Cc3ccc(CO)o3)C2)c1 (configuration not stated)	-6.4	16.1	-3.6	-2.0	1.1
O=C(CCNc1ccc(Br)cc1)c1cccc([N+](=O)[O-])c1	3.0	-10.7	86.5*	-2.5	5.1
N#CC(C#N)=C1C=CC=CN1/C(=C\c1ccco1)C(=O)c1ccc(Cl)cc1	4.7	18.7	90.1*	-6.9	-1.9
N#Cc1ccc(S(=O)(=O)N2CCCc3nc(-c4ccc(F)cc4)ccc32)cc1	-12.8	-1.3	/	/	/
Cc1ccc(C(=O)Nc2nnc(SCC(=O)N3CCCc4ccccc43)s2)cc1	1.1	-8.4	-2.7	12.0	9.0*
O=C(Oc1ccccc1/C=C\C(=O)c1cc2ccccc2o1)c1cccc(F)c1	6.4	3.3	55.4	6.9	-1.6
CN1CCCCC(NC(=O)c2ccc(Cl)cc2Cl)C1=O (configuration not stated)	0.5	-1.8	/	/	/
NCc1ccc(OCCCN2CCC(C(O)(C3=CCCC3)c3ccccc3)CC2)cc1 (configuration not stated)	3.8	0.3	/	/	/
Cc1cccc(Nc2nc(N)nc(CCl)n2)c1	1.4	8.3	69.7*	1.5	4.3

Screening results deposited in PubChem by several laboratories.
